Results on four compounds are retold here after ChEMBL document CHEMBL5705899 (Biochem J, 2014).

The source made the active and inactive calls. No cut-off for these calls is given here.

Assay [1] has as its system U2OS. Nature of the assay: Inhibition of PI3K in human U2OS cells expressing FLAG-tagged SGK3 assessed as reduction in 4EBP1 phosphorylation T37/T46 residues at 0.01 to 0.5 uM 1 hr by immunoblot analysis. The note with it: dose 0.01-0.5 µM. The assay is classed as cell-based. In short, it runs like this: (§1)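 FLAG-SGK3 U2OS Flp-In cells (doxycycline-induced) treated for 1 h with class I PI3K inhibitor, 0.5 μM or a dose series as indicated. Lysed in phosphatase-inhibitor buffer, clarified at 16000 g for 10 min at 4°C, Bradford-normalized. Akt, PRAS40 and 4EBP1 phosphosites were read by immunoblot, and SGK3 sites on anti-FLAG immunoprecipitates, with ECL film detection.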
On the technique in general: A western blot detects proteins with antibodies after separation by electrophoresis.

The test system of assay [2] is U2OS. The assay is described as follows: Inhibition of PI3K in human U2OS cells expressing FLAG-tagged SGK3 assessed as reduction in 4EBP1 phosphorylation S65 residues at 0.01 to 0.5 uM 1 hr by immunoblot analysis. The note with it: dose 0.01-0.5 µM. It counts as cell-based. In short, it runs like this:
as §1

The subject of assay [3] is U2OS. The assay is described as follows: Inhibition of PI3K in human U2OS cells expressing FLAG-tagged SGK3 assessed as reduction in PRAS40 phosphorylation T246 residues at 0.01 to 0.5 uM 1 hr by immunoblot analysis. The assay is classed as cell-based. The settings on record: dose 0.01-0.5 µM. In short, it runs like this: as §1
The subject of assay [4] is U2OS. The assay is described as follows: Inhibition of PI3K in human U2OS cells expressing FLAG-tagged SGK3 assessed as reduction in AKT phosphorylation S473 residues at 0.01 to 0.5 uM 1 hr by immunoblot analysis. The assay is classed as cell-based. The settings on record: dose 0.01-0.5 µM. In short, it runs like this: as §1
The test system of assay [5] is U2OS. Nature of the assay: Inhibition of PI3K in human U2OS cells expressing FLAG-tagged SGK3 assessed as reduction in AKT phosphorylation T308 residues at 0.01 to 0.5 uM 1 hr by immunoblot analysis. The assay is classed as cell-based. The settings on record: dose 0.01-0.5 µM. In short, it runs like this:
as §1

Assay [6] addresses Serine/threonine-protein kinase mTOR (Homo sapiens) (UniProt P42345). Nature of the assay: Inhibition of mTOR in human U2OS cells expressing FLAG-tagged SGK3 assessed as reduction in 4EBP1 phosphorylation T37/T46 residues at 0.1 uM 1 hr by immunoblot analysis. It counts as cell-based. A digest of the protocol: (§2)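 Doxycycline-induced FLAG-SGK3 U2OS Flp-In cells exposed to 0.1 μM mTOR inhibitor for 1 h. Clarified lysates immunoblotted for 4EBP1 phosphosites (Thr37/Thr46, Ser65), ECL film detection.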

Assay [7] shares this target. Nature of the assay: Inhibition of mTOR in human U2OS cells expressing FLAG-tagged SGK3 assessed as reduction in 4EBP1 phosphorylation S65 residues at 0.1 uM 1 hr by immunoblot analysis. The assay is classed as cell-based. A digest of the protocol:
as §2

The target of assay [8] is T1, 3-phosphoinositide-dependent protein kinase 1 (Homo sapiens) (UniProt O15530).
T1 sequence (whole entry): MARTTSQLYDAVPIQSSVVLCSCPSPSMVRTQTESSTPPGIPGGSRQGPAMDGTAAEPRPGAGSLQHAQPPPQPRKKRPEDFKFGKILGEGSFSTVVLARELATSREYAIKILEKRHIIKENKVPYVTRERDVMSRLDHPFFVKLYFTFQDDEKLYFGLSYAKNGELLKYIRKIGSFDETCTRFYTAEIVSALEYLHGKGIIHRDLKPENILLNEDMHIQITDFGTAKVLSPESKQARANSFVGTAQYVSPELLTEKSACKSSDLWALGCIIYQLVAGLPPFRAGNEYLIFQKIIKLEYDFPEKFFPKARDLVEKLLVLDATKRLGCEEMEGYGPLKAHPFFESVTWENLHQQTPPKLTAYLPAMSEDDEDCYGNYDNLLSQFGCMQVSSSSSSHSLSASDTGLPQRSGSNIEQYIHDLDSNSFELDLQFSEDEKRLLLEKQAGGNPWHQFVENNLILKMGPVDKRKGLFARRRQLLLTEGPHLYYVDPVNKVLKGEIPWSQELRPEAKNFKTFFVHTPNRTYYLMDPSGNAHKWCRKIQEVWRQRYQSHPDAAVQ
The assay is described as follows: Inhibition of PDK1 in human U2OS cells expressing FLAG-tagged SGK3 assessed as reduction in SGK3 activity at 1 uM using cross peptide as substrate incubated for 30 mins in presence of [gamma-32P]-ATP by radioactive assay. The assay is classed as cell-based. A digest of the protocol: (§3)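 U2OS Flp-In cells with doxycycline-induced (0.01 mg/ml, 24 h) full-length SGK3 carrying a C-terminal FLAG tag; treated with 1 μM inhibitor for 1 h. Lysis, anti-FLAG immunoprecipitation, washes (high-salt lysis buffer, lysis buffer, 50 mM Tris pH 7.5/0.1 mM EGTA). IP kinase assay: 30 μM Crosstide, 0.1 mM [γ-32P]ATP, 10 mM Mg acetate, 30 min. Phosphosites then immunoblotted, ECL. Triplicate reactions.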

In assay [9] the target is T1, 3-phosphoinositide-dependent protein kinase 1 (Homo sapiens). The assay is described as follows: Inhibition of PDK1 in human U2OS cells expressing FLAG-tagged SGK3 assessed as reduction in SGK3 phosphorylation at S486 residues at 1 uM after 1 hr by immunoblot analysis. It counts as cell-based. In short, it runs like this:
as §3

Assay [10] has the same target. The assay is described as follows: Inhibition of PDK1 in human U2OS cells expressing FLAG-tagged SGK3 assessed as reduction in SGK3 phosphorylation at T320 residues at 1 uM after 1 hr by immunoblot analysis. It counts as cell-based. A digest of the protocol:
as §3

The subject of assay [11] is U2OS. The assay is described as follows: Inhibition of PI3K in human U2OS cells expressing FLAG-tagged SGK3 assessed as reduction in SGK3 phosphorylation at S486 residues 0.5 uM after 1 to 2 mins by immunoblot analysis. The assay is classed as cell-based. The settings on record: time 1-2 min.
The subject of assay [12] is U2OS. The assay is described as follows: Inhibition of PI3K in human U2OS cells expressing FLAG-tagged SGK3 assessed as reduction in SGK3 phosphorylation at T320 residues 0.5 uM after 1 hr by immunoblot analysis. The assay is classed as cell-based. A digest of the protocol: as §1
In assay [13] the test system is U2OS. The assay is described as follows: Inhibition of PI3K in human U2OS cells expressing FLAG-tagged SGK3 assessed as reduction in AKT phosphorylation S473 residues at 0.5 uM 1 hr by immunoblot analysis. The assay is classed as cell-based. In short, it runs like this:
as §1

In assay [14] the test system is U2OS. Nature of the assay: Inhibition of PI3K in human U2OS cells expressing FLAG-tagged SGK3 assessed as reduction in AKT phosphorylation T308 residues at 0.5 uM 1 hr by immunoblot analysis. It counts as cell-based. A digest of the protocol: as §1
For assay [15], the system named is U2OS. The assay is described as follows: Inhibition of PI3K in human U2OS cells expressing FLAG-tagged SGK3 assessed as reduction in 4EBP1 phosphorylation S65 residues at 0.5 uM 1 hr by immunoblot analysis. The assay is classed as cell-based. A digest of the protocol:
as §1

Assay [16] has as its target Phosphatidylinositol 3-kinase catalytic subunit type 3 (Homo sapiens) (UniProt Q8NEB9). The assay is described as follows: Inhibition of Vps34 in human U2OS cells expressing C-terminal tagged-SGK3 assessed as reduction in SGK3 level in endosome at 0.5 uM incubated for 1 hr by Alexa Fluor 594 staining based fluorescence microscopic analysis. It counts as subcellular.

The subject of assay [17] is U2OS. The assay is described as follows: Inhibition of PI3K in human U2OS cells expressing FLAG-tagged SGK3 assessed as reduction in SGK3 activity at 0.5 uM using cross peptide as substrate incubated for 1 to 2 mins in presence of [gamma-32P]-ATP by radioactive assay. It counts as cell-based. The settings on record: time 1-2 min.
Assay [18] deals with U2OS. The assay is described as follows: Inhibition of PI3K in human U2OS cells expressing FLAG-tagged SGK3 assessed as reduction in SGK3 phosphorylation at S486 residues 0.5 uM after 1 hr by immunoblot analysis. It counts as cell-based. In short, it runs like this:
as §1

The target in assay [19] is Phosphatidylinositol 3-kinase catalytic subunit type 3 (Homo sapiens) (UniProt Q8NEB9). Nature of the assay: Inhibition of Vps34 in human U2OS cells expressing GFP-2xFYVEHrs assessed as reduction in PtdIns(3)P level in endosome at 0.5 uM incubated for 1 hr by Alexa Fluor 488 staining based fluorescence microscopic analysis relative to control. A digest of the protocol: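 U2OS clone with low stable expression of lentiviral GFP–2×FYVEHrs; 1 h inhibitor exposure. Permeabilized by a freeze–thaw in liquid nitrogen, then fixed in 4% paraformaldehyde, stained with anti-GFP plus Alexa Fluor 488 secondary and DAPI. Ten random fields of 20–25 cells each; fluorescence per cell (field total/cell count) expressed relative to DMSO, mean±S.D.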
Phosphatidylinositol 3-kinase catalytic subunit type 3 (Homo sapiens), sequence (Q8NEB9 whole entry): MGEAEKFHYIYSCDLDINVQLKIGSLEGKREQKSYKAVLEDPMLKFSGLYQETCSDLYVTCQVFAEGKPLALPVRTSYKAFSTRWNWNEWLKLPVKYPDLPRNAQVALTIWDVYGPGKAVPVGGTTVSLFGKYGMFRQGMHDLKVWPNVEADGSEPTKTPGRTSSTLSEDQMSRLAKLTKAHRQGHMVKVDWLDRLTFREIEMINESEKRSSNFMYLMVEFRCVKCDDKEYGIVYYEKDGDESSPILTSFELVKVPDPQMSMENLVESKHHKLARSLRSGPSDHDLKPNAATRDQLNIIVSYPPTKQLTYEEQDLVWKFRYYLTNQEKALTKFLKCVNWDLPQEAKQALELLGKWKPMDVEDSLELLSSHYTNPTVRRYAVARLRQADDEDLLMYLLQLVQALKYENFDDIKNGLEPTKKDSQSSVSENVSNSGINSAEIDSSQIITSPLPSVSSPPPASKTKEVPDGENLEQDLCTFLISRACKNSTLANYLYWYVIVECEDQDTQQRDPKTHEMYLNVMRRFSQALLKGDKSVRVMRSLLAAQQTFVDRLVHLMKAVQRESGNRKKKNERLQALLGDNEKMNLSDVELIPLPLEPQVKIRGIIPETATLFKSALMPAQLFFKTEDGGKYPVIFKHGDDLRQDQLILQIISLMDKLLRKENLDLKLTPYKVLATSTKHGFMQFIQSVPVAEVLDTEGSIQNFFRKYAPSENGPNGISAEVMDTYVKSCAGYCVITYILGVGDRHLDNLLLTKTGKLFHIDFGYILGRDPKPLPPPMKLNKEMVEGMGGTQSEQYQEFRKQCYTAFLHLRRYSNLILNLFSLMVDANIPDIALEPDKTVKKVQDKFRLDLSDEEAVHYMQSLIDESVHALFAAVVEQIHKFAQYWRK

Assay [20] deals with U2OS. The assay is described as follows: Inhibition of PI3K in human U2OS cells expressing FLAG-tagged SGK3 assessed as reduction in PRAS40 phosphorylation T246 residues at 0.5 uM 1 hr by immunoblot analysis. The assay is classed as cell-based. In short, it runs like this: as §1
For assay [21], the system named is U2OS. Nature of the assay: Inhibition of PI3K in human U2OS cells expressing GFP-PHAkt1 assessed as reduction in IGF-stimulated PtdIns(3,4,5)P3/PtdIns(3,4)P2 level in endosome at 0.5 uM pre incubated for 1 hr followed by IGF stimulation and measured after 15 mins by Alexa Fluor 488 staining based fluorescence microscopic analysis. The assay is classed as subcellular. The settings on record: time 1.25 hrs.

Assay [22] relates to U2OS. Nature of the assay: Inhibition of PI3K in human U2OS cells expressing FLAG-tagged SGK3 assessed as reduction in NDRG1 phosphorylation at T346 residues at 0.5 uM 1 hr by immunoblot analysis. The assay is classed as cell-based.
Assay [23] deals with U2OS. Nature of the assay: Inhibition of PI3K in human U2OS cells expressing FLAG-tagged SGK3 assessed as reduction in SGK3 phosphorylation at T320 residues 0.5 uM after 1 to 2 mins by immunoblot analysis. The note with it: time 1-2 min. It counts as cell-based.
Assay [24] relates to U2OS. Nature of the assay: Inhibition of PI3K in human U2OS cells expressing FLAG-tagged SGK3 assessed as reduction in 4EBP1 phosphorylation T37/T46 residues at 0.5 uM 1 hr by immunoblot analysis. It counts as cell-based. A digest of the protocol:
as §1

Take `Nc1cc(C(F)(F)F)c(-c2cc(N3CCOCC3)nc(N3CCOCC3)n2)cn1`: the inhibition result with U2OS [1] and in the assay with U2OS [2] was “inactive” each time. The inhibition entry in the assay on U2OS [3], in the assay with U2OS [4] and with U2OS [5] was “Active” in each case.
Regarding `COc1ccc(-c2ccc3c(N4CCOC[C@@H]4C)nc(N4CCOC[C@@H]4C)nc3n2)cc1CO`, the inhibition entry in assay [6] and in [7] was “Active” each time.
Take `CNc1nc(-c2ccc3c(N)n[nH]c3c2)cc(N2C[C@@H](C(=O)NC3CCCCC3)CC[C@H]2C)n1`: the inhibition entry in [8], in assay [9] and in assay [10] was “Active” throughout.
With `CS(=O)(=O)N1CCN(Cc2cc3nc(-c4cccc5[nH]ncc45)nc(N4CCOCC4)c3s2)CC1`, the inhibition result in the assay on U2OS [11], in the assay on U2OS [12], in the assay on U2OS [13], with U2OS [14], in the assay with U2OS [17] and in the assay with U2OS [18] was “Active” in each case. Further, the inhibition result with U2OS [20], in the assay on U2OS [21], in the assay with U2OS [22] and with U2OS [23] was “Active” throughout. In addition, the inhibition result (in the assay with U2OS [15]; in [16]; in [19]; with U2OS [24]) was “inactive” throughout.
